In the library only some 4% were active in any assay of this set; here they are far more common.
CHO parental Ca: signal in parental CHO cells, OX1R antagonist counter-screen; parental CHO-K1, ATP-induced calcium, Fluo-8 fluorescence; inhibition, % at 5.6 µM; 330,000 compounds, 0.63% hits; AID 463079;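 active = inhibition above that plate's mean sample inhibition plus 3 SD, cut at about 26% in these data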;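 note: 0% = ATP-challenged DMSO wells and 100% = DMSO wells without ATP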
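Measured by: calcium-sensitive Fluo-8 fluorescence / Test system: CHO parental line / Controls: ATP-challenged DMSO wells low, unchallenged DMSO wells high / Measure: % inhibition / Compound: single nominal dose of 5.6 µM per compound / Replicates: single well per compound, no replicates / Reagent: ATP as calcium-mobilizing challenge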
NTR1 agonist: agonists of human neurotensin receptor NTR1 | AID 493036 | activation, % at 20 µM | NTR1-U2OS beta-arrestin-GFP spot imaging, agonist mode | P30989 | 330,000 compounds, 0.17% hits;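 active = activation at or above 40% of the spot to cytoplasm intensity ratio, with at least 20 cells analyzed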;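 note: 0% = DMSO without peptide and 100% = 100 nM NTR1 peptide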
TAAR1 agonist: agonists of human TAAR1; Q96RJ0; CHO RD-HGA16 TAAR1, Fluo-8 calcium fluorescence; vehicle wells 0%, saturating PEA agonist 100%; activation, % at 3 µM; 360,000 compounds, 0.99% hits; AID 624467;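 active = activation above the mean activation of all test compounds in the run plus 3 SD, cut at about 38% in these data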
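Repeats: no replicates (n 1) | Material: CHO-derived RD-HGA16 cells with stable Gα16 and human TAAR1 | Technique: Kinetic Fluo-8 calcium fluorescence | Schedule: 17-24 h seeding, 75 min 37 °C dye, 30 min RT | Evaluation: % activation from peak over basal fluorescence ratio, DMSO-to-PEA scaled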
OX1R antag-1: OX1R (human) antagonism; OX1R-expressing cells, FRET antagonist read-out; 330,000 compounds, 1.8% hits; O43613; inhibition, % at 6.6 µM; in the data active = inhibition mostly above about 38%, no sharp cut-off; inactive = mostly below about 40%;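 note: 0% = agonist challenge alone and 100% = reference antagonist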
Target sequence (O43613 whole entry, looked up): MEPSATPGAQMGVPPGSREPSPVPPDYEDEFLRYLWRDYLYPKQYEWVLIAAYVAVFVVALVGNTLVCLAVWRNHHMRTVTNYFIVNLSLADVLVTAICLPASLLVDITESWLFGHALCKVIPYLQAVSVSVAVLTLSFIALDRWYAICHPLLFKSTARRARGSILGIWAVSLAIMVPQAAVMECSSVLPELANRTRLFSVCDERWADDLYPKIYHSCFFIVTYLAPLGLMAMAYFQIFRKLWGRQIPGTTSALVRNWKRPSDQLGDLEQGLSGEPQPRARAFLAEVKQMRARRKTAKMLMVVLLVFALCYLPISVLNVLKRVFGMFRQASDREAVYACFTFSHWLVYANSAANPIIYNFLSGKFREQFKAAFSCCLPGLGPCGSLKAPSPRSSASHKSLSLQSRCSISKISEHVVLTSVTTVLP
OX1R antag-2: blocks the human orexin 1 receptor | CHO/OX1R cells, Fluo-8 calcium fluorescence, orexin A | inhibition, % at 5 µM | 330,000 compounds, 0.43% hits;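 active = inhibition above its plate's threshold, mean inhibition of all tested compounds on the plate plus 3 SD, cut at about 37% in these data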;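 note: 0% = orexin A challenge wells and 100% = SB-334867-A antagonist wells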
TAAR1 antagonist: antagonists of human TAAR1; AID 624466; inhibition, % at 3 µM; CHO RD-HGA16 TAAR1, Fluo-8 calcium fluorescence, antagonist; 360,000 compounds, 1.5% hits;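 active = inhibition above a per-plate cutoff, the mean inhibition of test compounds on that plate plus 3 SD, cut at about 49% in these data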;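 note: 0% = DMSO plus EC80 beta-PEA response and 100% = DMSO alone without agonist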
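Test system: RD-HGA16 CHO cells with stable hTAAR1 and Gα16 / Probe or stimulus: EC80 β-phenethylamine stimulus / Times: seeding 17-24 h prior, 75-min 37 °C, 30-min RT dye loading / Detection: Fluo-8 calcium-sensitive fluorescence / Read-out basis: % inhibition scaled between DMSO and EC80 PEA controls / Repeats: singlicate, one well per test compound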
TAAR1 nonsel count: nonselective antagonist in TAAR1 antagonist counter-screen. shares compounds with TAAR1 antagonist. AID 651780. inhibition, % at 3 µM. counterscreen cell line, calcium fluorescence, antagonist mode. 2,400 compounds, 77% hits; in the data active = inhibition above about 22%;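 note: CHO-Ga16 host cells stimulated with ATP at an EC80 level; 0% = agonist EC80 plus vehicle and 100% = vehicle without agonist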
TAAR1 antag conf: confirmation of human TAAR1 antagonists; shares compounds with TAAR1 antagonist; TAAR1-expressing cells, fluorescence antagonist read-out; 2,400 compounds, 40% hits; inhibition, % at 3 µM; AID 651785; in the data active = inhibition above about 49%;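 note: CHO-Ga16 host cells challenged with agonist PEA near its EC80; 0% = agonist at EC80 plus vehicle and 100% = vehicle with no agonist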
Ga16 ag counter: counter-screen for TAAR1 antagonists: nonselective Ga16 agonists; Ga16-expressing cells, calcium fluorescence, agonist counterscreen; AID 651953; activation, % at 3 µM; 2,400 compounds, 18% hits; shares compounds with TAAR1 antagonist; in the data active = activation above about 12%;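 note: 0% = vehicle wells and 100% = saturating stimulus response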
TAAR1 ag count: TAAR1 agonism, antagonist counter-screen; shares compounds with TAAR1 antagonist; hTAAR1 cell line, fluorescence activation, agonist mode; activation, % at 3 µM; 2,400 compounds, 2% hits; in the data active = activation above about 37%;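 note: CHO cells stably expressing TAAR1 with calcium dye readout; 0% = DMSO vehicle and 100% = full agonist response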
An asterisk follows results filed as active; · = no result given.

SMILES	CHO parental Ca	NTR1 agonist	TAAR1 agonist	OX1R antag-1	OX1R antag-2	TAAR1 antagonist	TAAR1 nonsel count	TAAR1 antag conf	Ga16 ag counter	TAAR1 ag count
COc1ccc(OC)c(Nc2nc3ccc(C)cc3n3cnnc23)c1	-12	22	7	3	-25	6	·	·	·	·
CCc1ccccc1S(=O)(=O)Cc1ccc(C(=O)N2CCN(c3ccccn3)CC2)o1	-16	3	9	15	-45	51*	25*	32	5	6
COC(=O)CCN1CCSCCS1(=O)=O	·	·	1	·	·	-12	·	·	·	·
O=C(NC(C(=O)N1CCCC1C(=O)NC1CCCC1)c1ccccc1)c1cccs1 (stereo unspecified)	·	·	2	·	·	1	·	·	·	·
CCOC(=O)c1c(C)[nH]c(C(=O)COC(=O)c2[nH]c(C)c(C(C)=O)c2C)c1C	-11	3	29	20	-8	77*	63*	66*	15*	14
COc1cccc(-c2nn(-c3ccccc3)cc2C(=O)Nc2nccs2)c1	-13	2	8	60	-15	65*	20	49*	4	4
C[C@@H]1CN([C@@H](C)CO)C(=O)CCCn2cc(nn2)CO[C@H]1CN(C)C(=O)Nc1cccc(Oc2ccccn2)c1	·	·	6	·	·	0	·	·	·	·
CCOC(=O)c1cc(-c2ccccc2)nc2c1c(C)nn2-c1ccccn1	-26	11	16	7	-36	53*	22*	28	8	14
Cc1ccccc1N1CC(C(=O)N2CCCCCC2)CC1=O (stereo unspecified)	-7	0	0	22	-21	-2	·	·	·	·
CCC(CC)NC(=O)c1cc(S(=O)(=O)N2CCCCC2)ccc1N1CCOCC1	-27	1	10	3	-43	-16	·	·	·	·
Cc1noc(C)c1C(=O)N1CCC1(C)C(=O)NS(=O)(=O)c1ccccc1C(F)(F)F (stereo unspecified)	·	·	5	·	·	-18	·	·	·	·
COc1ccc(Cc2nc3ccc(C(=O)N(C)CCCN4CCOCC4)cc3o2)cc1	-13	0	1	6	-17	-12	·	·	·	·
Cc1c(Cc2ccccc2)[n+](=O)c2ccccc2n1[O-]	·	·	0	·	·	-16	·	·	·	·
CCOCCCNc1nc(C(F)(F)F)nc2c1nnn2Cc1ccccc1Cl	-25	8	-1	5	-37	5	·	·	·	·
O=C(NCCc1c[nH]c2ccccc12)/C(=C\c1cccnc1)NC(=O)c1ccccc1Br	-23	0	16	23	-27	63*	31*	53*	8	7
O=C(N/N=C/c1cccc(NC(=O)c2ccc(Cl)cc2)c1)c1cccc(O)c1	-17	8	4	8	-22	73*	26*	38	6	5
CCc1nnc(SCC(=O)Nc2ccc3ccccc3c2)n1N	-18	-2	2	3	-8	-3	·	·	·	·
CC(NC(=O)c1cc2c(=O)n(C)c3ccccc3c2n1C)c1ccc2c(c1)OCCO2 (stereo unspecified)	-11	5	7	3	-25	59*	22*	34	4	3
COc1ccc(NC(=O)COC(=O)CN2C(=O)C3CCCCC3C2=O)cc1 (stereo unspecified)	·	·	3	·	·	-26	·	·	·	·
CC(=O)n1cc([C@H]2C=C(C(=O)N3CCN(Cc4ccccc4)CC3)O[C@@H](OCc3ccc(CO)cc3)C2)c2ccccc21	-22	3	27	13	-6	69*	35*	46	9	9
COc1ccccc1NC1=C(Cl)C(=O)N(c2ccccc2)C1=O	-15	2	-2	8	-7	5	·	·	·	·
CC(C)c1cccc(-c2ccc3c(c2)S(=O)(=O)c2cccc(C(=O)NCc4ccccc4)c2C3=O)c1	-6	10	7	3	-11	61*	36*	47	4	2
COc1cccc(C=NNC(=S)NC2CC3CCC2C3)c1O (stereo unspecified)	·	·	0	·	·	-20	·	·	·	·
O=C(CC1SC(=NCC2CCCO2)NC1=O)Nc1cc([N+](=O)[O-])ccc1Cl (stereo unspecified)	-6	2	-1	14	-10	8	·	·	·	·
COc1cc(/C=C2\SC(=S)N(CCCCC(=O)O)C2=O)ccc1OS(=O)(=O)c1ccc(C)cc1	21	7	12	22	-4	65*	50*	50*	12*	7
SMILES	CHO parental Ca	NTR1 agonist	TAAR1 agonist	OX1R antag-1	OX1R antag-2	TAAR1 antagonist	TAAR1 nonsel count	TAAR1 antag conf	Ga16 ag counter	TAAR1 ag count
Cc1ccc(C)c(OCCC(=O)OCC(=O)NCCNC(=O)COC(=O)CCOc2cc(C)ccc2C)c1	0	4	20	13	12	87*	48*	68*	16*	18
CC(C)(C)c1cnnn1-c1ccc(NC(=O)c2ccc(Br)o2)cc1	-13	0	7	17	-24	58*	12	16	2	-1
CCC1CN(C(=O)N2CCC(C(=O)Nc3ccccc3OC)CC2)c2ccccc2O1 (stereo unspecified)	-21	0	14	3	-32	61*	22*	42	10	13
CCOc1ccc(NC(=O)CSc2ncc(-c3ccc(F)cc3)n2Cc2ccco2)cc1	-3	12	-1	16	12	-28	·	·	·	·
COc1cc(NC(=O)c2ccc(-c3cccc(F)c3)o2)ccc1NC(=O)c1ccccc1Cl	-12	4	8	9	-5	55*	23*	37	3	2
COc1ccc2[nH]c(=O)c(CN(CC3CCCO3)C(=O)Nc3ccc(F)cc3)cc2c1 (stereo unspecified)	·	·	24	·	·	81*	52*	66*	16*	12
COc1ccc(C)cc1S(=O)(=O)NCc1ccccn1	·	·	-1	·	·	-8	·	·	·	·
O=C(N/N=C\c1cccc(F)c1)c1ccc(-c2ccccc2)cc1	·	0	-1	·	·	57*	-5	29	0	-2
O=C(NC1CC1)C1=C[C@H](c2csc3ccccc23)C[C@H](OCc2ccc(CO)cc2)O1	-17	3	34	12	-24	58*	26*	44	16*	23
COCCCN1C(=O)C(CC(=O)NCCCN(C)C)CC(C(=O)N2CCOCC2)=C1C (stereo unspecified)	·	·	4	·	·	-24	·	·	·	·

Compound activity: PubChem BioAssay, several laboratories
